In ChEMBL document CHEMBL2417474, “Synthesis, antiproliferative and anti-inflammatory activities of some novel 6-aryl-2-(p-(methanesulfonyl)phenyl)-4,5-dihydropyridazi-3(2H)-ones” (Eur J Med Chem, 2013):

Experiments:
Type in all cases: functional
K562 = test: Growth inhibition of human K562 cells assessed as cell growth at 10 uM after 48 hrs by sulforhodamine B assay; conditions: K562, 48 h, read-out: Activity
M14 = test: Growth inhibition of human M14 cells assessed as cell growth at 10 uM after 48 hrs by sulforhodamine B assay; conditions: M14, 48 h, read-out: Activity
MDA-MB-231 = test: Growth inhibition of human MDA-MB-231 cells assessed as cell growth at 10 uM after 48 hrs by sulforhodamine B assay; conditions: MDA-MB-231, 48 h, read-out: Activity
KM12 [1] = test: Growth inhibition of human KM12 cells after 48 hrs by sulforhodamine B assay; conditions: KM12, 48 h
Summary of the method: (§1)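 NCI 60-cell-line panel grown in RPMI-type medium with 5% fetal calf serum and 2 mM L-glutamine. Cells preincubated 24 h, then exposed continuously for 48 h to compound in DMSO at 10^-4 to 10^-8 M (five 10-fold levels). Growth read by SRB protein stain. GI50 is the concentration giving a 50% reduction in net protein increase relative to control cells.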

HT-29 [2] = test: Growth inhibition of human HT-29 cells after 48 hrs by sulforhodamine B assay; conditions: HT-29, 48 h; summary of the method: as §1
Malme-3M [3] = test: Growth inhibition of human MALME-3M cells assessed as cell growth at 10 uM after 48 hrs by sulforhodamine B assay; conditions: read-out: Activity
CCRF-CEM = test: Growth inhibition of human CCRF-CEM cells assessed as cell growth at 10 uM after 48 hrs by sulforhodamine B assay; conditions: read-out: Activity
MCF7 = test: Growth inhibition of human MCF7 cells assessed as cell growth at 10 uM after 48 hrs by sulforhodamine B assay; conditions: MCF7, 48 h, read-out: Activity
SK-OV-3 [4] = test: Growth inhibition of human SKOV3 cells assessed as cell growth at 10 uM after 48 hrs by sulforhodamine B assay; conditions: SK-OV-3, 48 h, read-out: Activity
Malme-3M [5] = test: Growth inhibition of human MALME-3M cells after 48 hrs by sulforhodamine B assay; summary of the method: as §1
DU-145 = test: Growth inhibition of human DU145 cells after 48 hrs by sulforhodamine B assay; conditions: DU-145, 48 h; summary of the method: as §1
HOP-62 = test: Growth inhibition of human HOP62 cells after 48 hrs by sulforhodamine B assay; conditions: HOP-62, 48 h; summary of the method: as §1
NCI-H23 = test: Growth inhibition of human NCI-H23 cells after 48 hrs by sulforhodamine B assay; conditions: NCI-H23, 48 h
Summary of the method: (§2)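 NCI 60-cell-line panel. Cells were grown in medium with 5% fetal calf serum and 2 mM L-glutamine, then preincubated 24 h in plates. Compounds were added from DMSO at five 10-fold concentrations from 100 to 0.01 µM and left on cells continuously for 48 h. Cell growth was read by sulforhodamine B protein stain. GI50 is the concentration that halves net protein increase relative to control cells.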

KM12 [6] = test: Growth inhibition of human KM12 cells assessed as cell growth at 10 uM after 48 hrs by sulforhodamine B assay; conditions: KM12, 48 h, read-out: Activity
HCT-116 = test: Growth inhibition of human HCT116 cells after 48 hrs by sulforhodamine B assay; conditions: HCT-116, 48 h; summary of the method: as §1
[7] = Growth inhibition of human NCI-ADR-RES cells after 48 hrs by sulforhodamine B assay; summary of the method: as §2
OVCAR-3 = test: Growth inhibition of human OVCAR3 cells assessed as cell growth at 10 uM after 48 hrs by sulforhodamine B assay; conditions: OVCAR-3, 48 h, read-out: Activity
NCI-H226 [8] = test: Growth inhibition of human NCI-H226 cells after 48 hrs by sulforhodamine B assay; conditions: NCI-H226, 48 h; summary of the method: as §2
786-0 = test: Growth inhibition of human 786-0 cells after 48 hrs by sulforhodamine B assay; conditions: 786-0, 48 h; summary of the method: as §1
MOLT-4 = test: Growth inhibition of human MOLT4 cells assessed as cell growth at 10 uM after 48 hrs by sulforhodamine B assay; conditions: MOLT-4, 48 h, read-out: Activity
LOX IMVI = test: Growth inhibition of human LOXIMVI cells after 48 hrs by sulforhodamine B assay; summary of the method: as §1
SF-295 = test: Growth inhibition of human SF295 cells after 48 hrs by sulforhodamine B assay; conditions: SF-295, 48 h; summary of the method: as §2
HCT-15 = test: Growth inhibition of human HCT15 cells after 48 hrs by sulforhodamine B assay; conditions: HCT-15, 48 h; summary of the method: as §1
IGROV-1 = test: Growth inhibition of human IGROV1 cells after 48 hrs by sulforhodamine B assay; conditions: IGROV-1, 48 h; summary of the method: as §1
NCI-H226 [9] = test: Growth inhibition of human NCI-H226 cells assessed as cell growth at 10 uM after 48 hrs by sulforhodamine B assay; conditions: NCI-H226, 48 h, read-out: Activity
[10] = Growth inhibition of human HCC2998 cells after 48 hrs by sulforhodamine B assay; conditions: HCC 2998, 48 h; summary of the method: as §1
OVCAR-8 = test: Growth inhibition of human OVCAR8 cells assessed as cell growth at 10 uM after 48 hrs by sulforhodamine B assay; conditions: OVCAR-8, 48 h, read-out: Activity
SK-MEL-2 = test: Growth inhibition of human SK-MEL-2 cells after 48 hrs by sulforhodamine B assay; conditions: SK-MEL-2, 48 h; summary of the method: as §2
A498 = test: Growth inhibition of human A498 cells after 48 hrs by sulforhodamine B assay; conditions: A498, 48 h; summary of the method: as §1
HOP-92 = test: Growth inhibition of human HOP92 cells assessed as cell growth at 10 uM after 48 hrs by sulforhodamine B assay; conditions: HOP-92, 48 h, read-out: Activity
SK-OV-3 [11] = test: Growth inhibition of human SKOV3 cells after 48 hrs by sulforhodamine B assay; conditions: SK-OV-3, 48 h; summary of the method: as §2
SNB-75 = test: Growth inhibition of human SNB75 cells after 48 hrs by sulforhodamine B assay; conditions: SNB-75, 48 h; summary of the method: as §2
HT-29 [12] = test: Growth inhibition of human HT-29 cells assessed as cell growth at 10 uM after 48 hrs by sulforhodamine B assay; conditions: HT-29, 48 h, read-out: Activity
[13] = read-out: LC50 (the source's name)

Structure (SMILES): CCc1ccc(C2=NN(c3ccc(S(C)(=O)=O)cc3)C(=O)CC2)cc1
- growth at 10 µM (K562): 10.4%
- growth at 10 µM (M14): 5.99%
- growth at 10 µM (MDA-MB-231): 55.5%
- GI50 (KM12 [1]): 0.93 µM
- LC50 (KM12 [1]): > 100 µM
- TGI (KM12 [1]): > 100 µM
- GI50 (HT-29 [2]): 0.41 µM
- LC50 (50% lethal concentration) (HT-29 [2]): > 100 µM
- TGI (HT-29 [2]): 12.1 µM
- growth at 10 µM (Malme-3M [3]): 38.8%
- growth at 10 µM (CCRF-CEM): 15.3%
- growth at 10 µM (MCF7): 26%
- growth at 10 µM (SK-OV-3 [4]): 28.7%
- GI50 (Malme-3M [5]): 6.8 µM
- TGI (Malme-3M [5]): > 67.6 µM
- CC50 (Malme-3M [5]; [13]): > 100 µM
- GI50 (DU-145): 5.66 µM
- TGI (DU-145): > 100 µM
- CC50 (DU-145; [13]): > 100 µM
- GI50 (HOP-62): 4.3 µM
- TGI (HOP-62): > 100 µM
- CC50 (HOP-62; [13]): > 100 µM
- GI50 (NCI-H23): 3.19 µM
- TGI (NCI-H23): > 100 µM
- CC50 (NCI-H23; [13]): > 100 µM
- growth at 10 µM (KM12 [6]): 17.3%
- GI50 (HCT-116): 0.73 µM
- LC50 (concentration killing 50% of cells) (HCT-116): > 100 µM
- TGI (HCT-116): > 100 µM
- GI50 [7]: 0.4 µM
- LC50 [7]: > 100 µM
- TGI [7]: 3.34 µM
- growth at 10 µM (OVCAR-3): -13.6%
- GI50 (NCI-H226 [8]): 0.2 µM
- TGI (NCI-H226 [8]): > 100 µM
- CC50 (NCI-H226 [8]; [13]): > 100 µM
- GI50 (786-0): 5.13 µM
- LC50 (786-0): > 100 µM
- TGI (786-0): 80.3 µM
- growth at 10 µM (MOLT-4): 15.3%
- GI50 (LOX IMVI): 3.5 µM
- TGI (LOX IMVI): > 100 µM
- CC50 (LOX IMVI; [13]): > 100 µM
- GI50 (SF-295): 0.93 µM
- LC50 (concentration killing 50% of cells present at start) (SF-295): > 100 µM
- TGI (SF-295): 8.73 µM
- GI50 (HCT-15): 1.9 µM
- LC50 (HCT-15): > 100 µM
- TGI (HCT-15): > 100 µM
- GI50 (IGROV-1): 1.48 µM
- LC50 (IGROV-1): > 100 µM
- TGI (IGROV-1): 55.2 µM
- growth at 10 µM (NCI-H226 [9]): 69.1%
- GI50 [10]: 5.27 µM
- TGI [10]: 53.4 µM
- CC50 [10, 13]: > 100 µM
- growth at 10 µM (OVCAR-8): 39.1%
- GI50 (SK-MEL-2): 0.9 µM
- LC50 (SK-MEL-2): > 100 µM
- TGI (SK-MEL-2): > 100 µM
- GI50 (A498): 0.14 µM
- TGI (A498): 2.3 µM
- CC50 (A498; [13]): > 100 µM
- growth at 10 µM (HOP-92): 68.6%
- GI50 (SK-OV-3 [11]): 2.44 µM
- LC50 (SK-OV-3 [11]): > 100 µM
- TGI (SK-OV-3 [11]): 19.6 µM
- GI50 (SNB-75): 1.32 µM
- TGI (SNB-75): > 7.89 µM
- CC50 (SNB-75; [13]): > 100 µM
- growth at 10 µM (HT-29 [12]): 11.5%

Structure (SMILES): O=c1[nH]cc(F)c(=O)[nH]1 [FLUOROURACIL]
- GI50 (KM12 [1]): 0.21 µM
- GI50 (HT-29 [2]): 0.17 µM
- GI50 (Malme-3M [5]): 0.05 µM
- GI50 (DU-145): 0.36 µM
- GI50 (HOP-62): 0.39 µM
- GI50 (NCI-H23): 0.33 µM
- GI50 (HCT-116): 0.22 µM
- GI50 [7]: 0.31 µM
- GI50 (NCI-H226 [8]): 54.7 µM
- GI50 (786-0): 0.72 µM
- GI50 (LOX IMVI): 0.24 µM
- GI50 (SF-295): 0.22 µM
- GI50 (HCT-15): 0.11 µM
- GI50 (IGROV-1): 1.22 µM
- GI50 [10]: 0.05 µM
- GI50 (SK-MEL-2): 56.7 µM
- GI50 (A498): 0.35 µM
- GI50 (SK-OV-3 [11]): 21.8 µM
- GI50 (SNB-75): 78.7 µM
